# In ChEMBL document CHEMBL4834404, “Template-Hopping Approach Leads to Potent, Selective, and Highly Soluble Bromo and Extraterminal Domain (BET) Second Bromodomain (BD2) Inhibitors” (J Med Chem, 2021):
# Assays:
# [1] = Unbound clearance in Wistar Han rat at 1 mg/kg, iv measured upto 7 hrs by LC-MS/MS analysis; assay type: ADME, organism-based; conditions: in vivo
# [2] = target: T1, Bromodomain-containing protein 2 (Homo sapiens, UniProt P25440); assay: Inhibition of 6His-Thr-BRD2 (1 to 473 residues) BD2 domain Y386A or Y113A mutant (unknown origin) incubated for 30 mins by TR-FRET assay
# [3] = AUC in Wistar Han rat at 1 mg/kg, iv measured upto 7 hrs by LC-MS/MS analysis; assay type: ADME, organism-based; parameters: route intravenous, dose 1 mg/kg, time <=7; conditions: in vivo
# How it was run: (§1)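 Surgically cannulated male Wistar Han rats (femoral vein dosing, jugular vein sampling), given 1 h iv infusion at target 1 mg/kg, 0.2 mg/mL in DMSO/10% (w/v) Kleptose HPB in saline (2:98 v/v); n = 1. Serial 25 μL blood samples predose to 7 h; parent compound by LC-MS/MS (LLQ 1−2 ng/mL); non-compartmental analysis of blood concentration−time profiles.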
# [4] = Volume of distribution at steady state in Wistar Han rat at 1 mg/kg, iv measured upto 7 hrs by LC-MS/MS analysis; assay type: ADME, organism-based; conditions: in vivo, read-out: Vdss; how it was run: as §1
# [5] = Solubility of compound by CLND assay; assay type: physicochemical
# [6] = target: Bromodomain-containing protein 4 (Homo sapiens, UniProt O60885, Y390A); assay: Inhibition of 6His-Thr-BRD4 (1 to 477 residues) BD2 domain Y390A mutant (unknown origin) incubated for 30 mins by TR-FRET assay
# Albumin = Albumin (Homo sapiens, UniProt P02768); assay: Binding affinity to human serum albumin; assay type: ADME; conditions: isolated protein
# How it was run: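 Chromatographic binding on chemically bonded HSA column (50 × 3 mm), 1.8 mL/min; mobile phase 50 mM ammonium acetate pH 7.4 with 2-propanol gradient (0−30% over 3 min, hold to 6 min, back to 0%); gradient retention time recorded.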
# [7] = target: T1, Bromodomain-containing protein 2; assay: Inhibition of 6His-Thr-BRD2 (1 to 473 residues) BD1 domain (unknown origin) incubated for 30 mins by TR-FRET assay
# [8] = Metabolic stability in human Hepatocyte assessed as intrinsic clearance at 0.5 uM incubated for 120 mins by LC-MS/MS analysis; assay type: ADME, tissue-based; conditions: hepatocytes, 2 h
# Blood = assay: Inhibition of LPS-stimulated MCP-1 production in human whole blood incubated for 24 hrs by mesoscale assay; assay type: functional, tissue-based
# How it was run: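 Sodium-heparinized human whole blood preincubated 30 min with compound (DMSO dilutions, 140× stocks) at 37 °C, 5% CO₂, then stimulated with Salmonella typhosa LPS (200 ng/mL final) for 24 h. PBS added, plates centrifuged, supernatant MCP-1 quantified by MesoScale Discovery immunoassay.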
# [9] = Half life in Wistar Han rat at 1 mg/kg, iv measured upto 7 hrs by LC-MS/MS analysis; assay type: ADME, organism-based; conditions: in vivo; how it was run: as §1
# [10] = target: T2, Bromodomain-containing protein 3 (Homo sapiens, UniProt Q15059); assay: Inhibition of 6His-Thr-BRD3 (1 to 435 residues) BD1 domain (unknown origin) incubated for 30 mins by TR-FRET assay
# Target sequence in this assay (Q15059 whole entry, the tested form may be a part): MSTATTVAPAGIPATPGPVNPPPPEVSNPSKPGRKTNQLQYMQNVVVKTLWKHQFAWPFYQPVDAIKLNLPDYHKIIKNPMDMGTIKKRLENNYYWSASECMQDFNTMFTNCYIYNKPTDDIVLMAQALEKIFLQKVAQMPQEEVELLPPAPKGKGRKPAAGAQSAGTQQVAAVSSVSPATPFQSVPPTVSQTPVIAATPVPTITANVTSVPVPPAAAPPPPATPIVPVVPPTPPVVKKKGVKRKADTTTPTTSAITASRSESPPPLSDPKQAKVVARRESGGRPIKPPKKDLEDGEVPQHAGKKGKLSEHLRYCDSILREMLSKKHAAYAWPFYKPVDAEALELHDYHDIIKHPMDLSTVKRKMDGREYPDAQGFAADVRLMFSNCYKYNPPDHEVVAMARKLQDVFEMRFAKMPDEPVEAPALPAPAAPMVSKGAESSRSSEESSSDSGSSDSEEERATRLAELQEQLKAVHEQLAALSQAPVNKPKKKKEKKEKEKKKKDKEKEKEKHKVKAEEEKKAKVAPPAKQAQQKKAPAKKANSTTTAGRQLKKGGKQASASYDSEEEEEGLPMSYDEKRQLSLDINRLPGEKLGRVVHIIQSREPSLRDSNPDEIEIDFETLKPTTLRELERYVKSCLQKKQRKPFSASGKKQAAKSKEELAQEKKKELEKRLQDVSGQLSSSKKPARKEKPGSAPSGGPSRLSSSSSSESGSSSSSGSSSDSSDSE
# [11] = Clearance in Wistar Han rat at 1 mg/kg, iv measured upto 7 hrs by LC-MS/MS analysis; assay type: ADME, organism-based; conditions: in vivo; how it was run: as §1
# [12] = Metabolic stability in rat Hepatocyte assessed as intrinsic clearance at 0.5 uM incubated for 60 mins by LC-MS/MS analysis; assay type: ADME, tissue-based; conditions: hepatocytes, 1 h
# [13] = Dose normalized AUC in Wistar Han rat at 3 mg/kg, po measured upto 24 hrs by LC-MS/MS analysis; assay type: ADME, organism-based; conditions: in vivo
# How it was run: (§2)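 Three naive male Wistar Han rats dosed by oral gavage at target 3 mg/kg, suspended in 1% (w/v) methylcellulose aq at 0.6 mg/mL. Serial 25 μL blood samples via tail vein up to 24 h; parent compound by LC-MS/MS (LLQ 1 ng/mL) against standards in control blood; non-compartmental PK analysis.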
# [14] = Fraction unbound in Wistar Han rat at 1 mg/kg, iv measured upto 4 hrs by LC-MS/MS analysis; assay type: ADME, organism-based
# How it was run: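 Control Wistar Han rat blood dialyzed against PBS by rapid equilibrium dialysis, 4 h at 37 °C, compound at 200 and 1000 ng/mL; matrix-matched aliquots analysed by LC-MS/MS; unbound fraction from buffer/blood peak area ratios, mean of the two concentrations.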
# [15] = target: Bromodomain-containing protein 4 (Homo sapiens, UniProt O60885, Y97A); assay: Inhibition of 6His-Thr-BRD4 (1 to 477 residues) BD1 Y97A mutant (unknown origin) incubated for 30 mins by TR-FRET assay
# [16] = target: Voltage-gated inwardly rectifying potassium channel KCNH2 (Homo sapiens, UniProt Q12809); assay: Inhibition of human ERG
# [17] = target: T2, Bromodomain-containing protein 3; assay: Inhibition of 6His-Thr-BRD3 (1 to 435 residues) BD2 domain Y348A or Y73A mutant (unknown origin) incubated for 30 mins by TR-FRET assay
# Target sequence in this assay (Q15059 2-726 limits assumed): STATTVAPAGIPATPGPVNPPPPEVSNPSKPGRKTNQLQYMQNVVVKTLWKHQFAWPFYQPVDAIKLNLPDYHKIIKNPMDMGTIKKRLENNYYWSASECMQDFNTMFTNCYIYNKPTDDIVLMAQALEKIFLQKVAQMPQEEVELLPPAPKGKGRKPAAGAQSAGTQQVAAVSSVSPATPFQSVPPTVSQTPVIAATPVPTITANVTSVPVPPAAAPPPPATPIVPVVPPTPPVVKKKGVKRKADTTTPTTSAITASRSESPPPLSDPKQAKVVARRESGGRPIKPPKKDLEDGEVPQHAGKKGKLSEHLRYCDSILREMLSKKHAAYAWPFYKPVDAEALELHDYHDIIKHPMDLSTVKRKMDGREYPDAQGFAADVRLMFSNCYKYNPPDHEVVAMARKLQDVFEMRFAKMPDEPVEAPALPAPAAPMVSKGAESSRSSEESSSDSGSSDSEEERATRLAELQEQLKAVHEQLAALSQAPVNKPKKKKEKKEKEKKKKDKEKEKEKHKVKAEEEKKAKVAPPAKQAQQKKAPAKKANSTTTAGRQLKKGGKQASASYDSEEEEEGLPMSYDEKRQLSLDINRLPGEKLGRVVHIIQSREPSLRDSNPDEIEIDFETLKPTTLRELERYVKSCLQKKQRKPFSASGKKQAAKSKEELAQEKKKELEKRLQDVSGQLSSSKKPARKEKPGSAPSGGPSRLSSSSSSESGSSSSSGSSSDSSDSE
# [18] = Oral bioavailability in Wistar Han rat at 3 mg/kg measured upto 24 hrs by LC-MS/MS analysis; assay type: ADME, organism-based; conditions: in vivo; how it was run: as §2
# [19] = Inhibition of LPS-induced MCP1 production in PBMC (unknown origin); assay type: functional, tissue-based
# Homo sapiens = organism: Homo sapiens; assay: Selectivity index, ratio of pIC50 of BRD4 BD1 (unknown origin) to pIC50 of BRD4 BD2 (unknown origin)
# [20] = Permeability of compound; assay type: ADME; conditions: not told; read-out: permeability
# [21] = Solubility of the compound in pH 6.5 FaSSIF at 1 mg measured after 4 hrs by HPLC analysis; assay type: physicochemical
# [22] = target: T3, Bromodomain testis-specific protein (Homo sapiens, UniProt Q58F21); assay: Inhibition of 6His-FLAG-Tev-BRDT (1 to 397 residues) BD2 domain Y309A or Y66A mutant (unknown origin) incubated for 30 mins by TR-FRET assay
# [23] = target: T3, Bromodomain testis-specific protein; assay: Inhibition of 6His-FLAG-Tev-BRDT (1 to 397 residues) BD1 domain (unknown origin) incubated for 30 mins by TR-FRET assay
# Sequence of Albumin (P02768 whole entry): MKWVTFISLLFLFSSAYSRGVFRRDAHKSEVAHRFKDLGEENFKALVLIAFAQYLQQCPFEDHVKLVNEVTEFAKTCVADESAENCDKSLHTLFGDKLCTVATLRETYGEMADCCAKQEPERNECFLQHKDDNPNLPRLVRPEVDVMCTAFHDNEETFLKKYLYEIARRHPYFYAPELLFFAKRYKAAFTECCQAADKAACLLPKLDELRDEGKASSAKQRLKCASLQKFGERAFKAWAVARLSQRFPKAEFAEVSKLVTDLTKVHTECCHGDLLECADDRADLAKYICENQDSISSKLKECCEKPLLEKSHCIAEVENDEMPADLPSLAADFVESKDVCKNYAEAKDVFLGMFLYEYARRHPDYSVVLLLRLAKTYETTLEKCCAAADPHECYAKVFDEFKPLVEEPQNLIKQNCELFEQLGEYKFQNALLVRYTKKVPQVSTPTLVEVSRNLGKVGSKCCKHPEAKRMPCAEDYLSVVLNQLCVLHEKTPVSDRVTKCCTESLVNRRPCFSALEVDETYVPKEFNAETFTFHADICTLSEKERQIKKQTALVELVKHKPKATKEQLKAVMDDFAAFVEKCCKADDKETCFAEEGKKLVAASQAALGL
# Sequence of Voltage-gated inwardly rectifying potassium channel KCNH2 (Q12809 whole entry, the tested form may be a part): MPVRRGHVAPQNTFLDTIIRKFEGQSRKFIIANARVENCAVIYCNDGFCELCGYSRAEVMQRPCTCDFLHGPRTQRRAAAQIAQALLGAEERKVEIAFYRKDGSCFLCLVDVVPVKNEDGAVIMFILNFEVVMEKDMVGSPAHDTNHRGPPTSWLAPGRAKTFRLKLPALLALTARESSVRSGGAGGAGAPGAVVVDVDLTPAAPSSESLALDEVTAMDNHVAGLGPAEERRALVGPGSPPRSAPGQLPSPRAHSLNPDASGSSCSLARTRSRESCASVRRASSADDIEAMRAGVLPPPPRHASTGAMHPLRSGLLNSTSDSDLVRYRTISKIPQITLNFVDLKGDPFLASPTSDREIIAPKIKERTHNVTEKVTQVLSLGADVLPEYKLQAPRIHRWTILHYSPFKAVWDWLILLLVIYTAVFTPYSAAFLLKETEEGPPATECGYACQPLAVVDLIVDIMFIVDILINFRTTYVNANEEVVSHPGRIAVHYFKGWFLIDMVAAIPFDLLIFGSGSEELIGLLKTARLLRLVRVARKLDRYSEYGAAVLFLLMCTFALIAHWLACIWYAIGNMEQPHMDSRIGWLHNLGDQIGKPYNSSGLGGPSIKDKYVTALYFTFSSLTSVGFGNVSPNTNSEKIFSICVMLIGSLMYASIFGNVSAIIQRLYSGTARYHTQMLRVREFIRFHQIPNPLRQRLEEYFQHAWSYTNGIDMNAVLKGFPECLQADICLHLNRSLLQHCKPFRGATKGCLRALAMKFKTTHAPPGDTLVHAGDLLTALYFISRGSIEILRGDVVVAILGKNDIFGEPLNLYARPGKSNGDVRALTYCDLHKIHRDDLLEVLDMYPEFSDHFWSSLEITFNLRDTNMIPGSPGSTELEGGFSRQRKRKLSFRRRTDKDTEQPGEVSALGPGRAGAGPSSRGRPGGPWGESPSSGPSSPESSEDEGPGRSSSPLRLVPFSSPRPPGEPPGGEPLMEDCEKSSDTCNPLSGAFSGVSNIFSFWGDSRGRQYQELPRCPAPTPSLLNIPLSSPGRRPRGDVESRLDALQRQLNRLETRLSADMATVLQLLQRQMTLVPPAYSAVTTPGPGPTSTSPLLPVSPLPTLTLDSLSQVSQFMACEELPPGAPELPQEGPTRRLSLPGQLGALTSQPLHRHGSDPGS
# T1 sequence (P25440 whole entry, the tested form may be a part): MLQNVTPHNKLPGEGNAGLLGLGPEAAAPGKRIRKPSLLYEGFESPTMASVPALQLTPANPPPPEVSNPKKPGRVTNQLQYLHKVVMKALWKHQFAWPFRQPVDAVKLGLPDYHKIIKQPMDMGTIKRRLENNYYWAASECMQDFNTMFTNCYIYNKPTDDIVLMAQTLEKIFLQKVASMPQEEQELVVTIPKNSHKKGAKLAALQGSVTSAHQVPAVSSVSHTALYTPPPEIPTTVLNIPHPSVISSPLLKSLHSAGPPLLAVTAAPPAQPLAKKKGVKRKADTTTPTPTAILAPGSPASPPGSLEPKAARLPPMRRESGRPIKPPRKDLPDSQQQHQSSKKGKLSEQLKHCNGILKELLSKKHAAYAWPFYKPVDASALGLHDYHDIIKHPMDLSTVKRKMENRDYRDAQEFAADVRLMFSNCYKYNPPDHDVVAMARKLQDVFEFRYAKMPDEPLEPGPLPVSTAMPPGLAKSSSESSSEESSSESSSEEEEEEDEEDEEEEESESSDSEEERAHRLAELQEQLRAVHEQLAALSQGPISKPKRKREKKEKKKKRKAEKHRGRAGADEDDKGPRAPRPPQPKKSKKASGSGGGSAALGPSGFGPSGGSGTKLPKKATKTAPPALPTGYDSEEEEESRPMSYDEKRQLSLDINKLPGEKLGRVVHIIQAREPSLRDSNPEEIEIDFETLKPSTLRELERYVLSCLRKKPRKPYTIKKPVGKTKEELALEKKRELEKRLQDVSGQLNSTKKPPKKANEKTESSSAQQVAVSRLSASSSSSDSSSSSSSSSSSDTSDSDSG
solubility kinetic [5],IC50 [6],IC50 [15],Ratio pIC50 (Homo sapiens),Papp [20],Compound,also measured
145 µg/mL,0.0501 µM,5.01 µM,100,15 ×10⁻⁶ cm/s,C[C@H](Oc1ccc(C(=O)NC2CC2)cc1-c1cn(C)nn1)c1ccccn1,CL free [1]: 19 mL/min/kg; pIC50 [2]: 6.6; AUC at 7 h [3]: 1180 ng·h/mL; Vd [4]: 1.8 L/kg; Activity (Albumin): 84%; IC50 [7]: 39.8 µM; CLH [8]: < 0.45 mL/min/g; IC50 (Blood): 0.398 µM; half-life [9]: 1.65 h; IC50 [10]: 12.6 µM; clearance [11]: 14 mL/min/kg; CLH [12]: < 0.8 mL/min/g; AUC/dose [13]: 23 kg·min/L; fraction unbound at 4 h [14]: 0.76; IC50 [16]: 39.8 µM; pIC50 [17]: 7.1; bioavailability [18]: 32%; IC50 [19]: 0.0158 µM
,,,,1.7 ×10⁻⁶ cm/s,CC(=O)Nc1c(F)cc(C(=O)N[C@H]2CC[C@H](O)CC2)cc1O[C@@H](C)c1ccccc1 [GSK046],solubility at 4 h [21]: 996 µg/mL
131 µg/mL,0.251 µM,6.31 µM,25,4.7 ×10⁻⁶ cm/s,C[C@H](Oc1ccc(C(N)=O)cc1-c1cn(C)nn1)c1ccccn1,
≥ 162 µg/mL,0.126 µM,20 µM,160,48 ×10⁻⁶ cm/s,CCNC(=O)c1ccc(OCc2ccccc2OC)c(-c2cn(C)nn2)c1,
≥ 45 µg/mL,0.631 µM,> 50.1 µM,> 80,47 ×10⁻⁶ cm/s,CCNC(=O)c1cc(Cc2cccc(OC)c2)nc(-c2cn(C)nn2)c1,
≥ 193 µg/mL,0.01 µM,3.98 µM,400,0.53 ×10⁻⁶ cm/s,C[C@H](Oc1ccc(C(=O)NCCC[C@@]2(F)CCCNC2)cc1-c1cn(C)nn1)c1ccccn1,
≥ 181 µg/mL,0.0251 µM,6.31 µM,250,1.9 ×10⁻⁶ cm/s,Cn1cc(-c2cc(C(=O)NCC[C@]3(F)CCCNC3)cc(Cc3ccccc3)n2)nn1,
≥ 134 µg/mL,0.0251 µM,10 µM,400,< 0.3 ×10⁻⁶ cm/s,Cn1cc(-c2cc(C(=O)NCCCC3CCNCC3)cc(Cc3ccccc3)n2)nn1,
≥ 172 µg/mL,0.01 µM,5.01 µM,500,2.3 ×10⁻⁶ cm/s,Cn1cc(-c2cc(C(=O)NCCC[C@@]3(F)CCCNC3)cc(Cc3ccccc3)n2)nn1,
≥ 177 µg/mL,0.0251 µM,6.31 µM,250,< 0.3 ×10⁻⁶ cm/s,C[C@H](Oc1ccc(C(=O)NCC[C@@H]2CNCCO2)cc1-c1cn(C)nn1)c1ccccn1,
≥ 182 µg/mL,0.0631 µM,7.94 µM,125,< 0.3 ×10⁻⁶ cm/s,C[C@H](Oc1ccc(C(=O)NCC[C@H]2CNCCO2)cc1-c1cn(C)nn1)c1ccccn1,
≥ 102 µg/mL,,,,39 ×10⁻⁶ cm/s,CCNC(=O)c1cc(Cc2ccccc2)nc(C(=O)NC)c1,solubility at 4 h [21]: 310 µg/mL
≥ 148 µg/mL,0.0316 µM,10 µM,315,30 ×10⁻⁶ cm/s,CCNC(=O)c1cc(Cc2cccc3[nH]ccc23)nc(-c2cn(C)nn2)c1,CL free [1]: 205 mL/min/kg; pIC50 [2]: 7.3; AUC at 7 h [3]: 778 ng·h/mL; Vd [4]: 1.1 L/kg; Activity (Albumin): 90%; IC50 [7]: 25.1 µM; CLH [8]: < 0.45 mL/min/g; pIC50 [22]: 7.3; IC50 (Blood): 0.398 µM; half-life [9]: 0.87 h; IC50 [10]: 31.6 µM; clearance [11]: 21 mL/min/kg; CLH [12]: 1.98 mL/min/g; AUC/dose [13]: 15 kg·min/L; IC50 [16]: 31.6 µM; pIC50 [17]: 7.5; bioavailability [18]: 31%; IC50 [19]: 0.0251 µM; IC50 [23]: 25.1 µM
